Experimental findings from ChEMBL document CHEMBL1148377, “Identification of novel binding interactions in the development of potent, selective 2-naphthamidine inhibitors of urokinase. Synthesis, structural analysis, and SAR of N-phenyl amide 6-substitution” (J Med Chem, 2004) are described below.

One assay has as its target Plasma kallikrein (Homo sapiens, UniProt P03952). Briefly: Binding affinity against human plasma kallikrein. Format: cell-free. In short, it runs like this:
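Enzyme: human plasma kallikrein at 100 ng/mL. Substrate: S-2302 (H-D-Pro-Phe-Arg-pNA) at 330 μM. Conditions were pH 7.4, 50 mM Tris/0.15 M NaCl/0.5% Pluronic F-68, with compounds from DMSO at 0.01–250 μM. Substrate addition started each reaction, followed by pNA release at 405 nm over 15 min. Ki was calculated from rate-based percent inhibition using previously established Km.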

Another assay deals with Plasminogen (Homo sapiens, UniProt P00747). The assay is described as follows: Binding affinity towards human plasmin. In short, it runs like this: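 Uses human plasmin at 18 nM with S-2251 (H-D-Val-Leu-Lys-pNA) at 360 μM. The buffer was 50 mM Tris/0.15 M NaCl + 0.5% Pluronic F-68, pH 7.4, and compounds were added in DMSO at 0.01–250 μM. After substrate start, absorbance at 405 nm was tracked for 15 min. Percent inhibition came from rates, and Ki from percent inhibition with established Km values.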
Chain of Plasminogen (P00747 97-580 limits assumed): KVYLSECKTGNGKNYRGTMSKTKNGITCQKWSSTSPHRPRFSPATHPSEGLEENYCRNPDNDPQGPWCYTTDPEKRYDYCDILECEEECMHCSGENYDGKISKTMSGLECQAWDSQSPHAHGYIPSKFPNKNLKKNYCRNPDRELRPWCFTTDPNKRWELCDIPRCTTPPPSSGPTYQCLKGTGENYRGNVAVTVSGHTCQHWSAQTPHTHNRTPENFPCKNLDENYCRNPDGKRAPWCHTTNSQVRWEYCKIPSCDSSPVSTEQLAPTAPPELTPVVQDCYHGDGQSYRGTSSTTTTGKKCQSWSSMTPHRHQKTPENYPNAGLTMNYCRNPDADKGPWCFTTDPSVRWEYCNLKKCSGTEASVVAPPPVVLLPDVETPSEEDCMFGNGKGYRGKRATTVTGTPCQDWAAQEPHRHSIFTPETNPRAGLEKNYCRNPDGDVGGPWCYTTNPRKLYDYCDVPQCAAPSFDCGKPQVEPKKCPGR
Chain of Plasminogen (P00747 581-810 limits assumed): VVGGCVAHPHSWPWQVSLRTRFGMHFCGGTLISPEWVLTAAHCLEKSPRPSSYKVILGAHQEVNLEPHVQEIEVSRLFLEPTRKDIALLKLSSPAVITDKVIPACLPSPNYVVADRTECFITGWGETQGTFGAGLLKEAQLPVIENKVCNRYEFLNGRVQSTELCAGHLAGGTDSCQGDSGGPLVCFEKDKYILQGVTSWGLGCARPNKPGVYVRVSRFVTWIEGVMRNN

For a further assay, the target named is Prothrombin (Homo sapiens, UniProt P00734). Briefly: Binding affinity against human alpha thrombin.
Assay [1] concerns the target Tissue-type plasminogen activator (Homo sapiens, UniProt P00750). Briefly: Binding affinity towards human Tissue type plasminogen activator. In outline: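 Human tPA (1 μg/mL) was run against S-2288 (H-D-Ile-Pro-Arg-pNA) at 1350 μM in Tris 50 mM/NaCl 0.15 M/0.5% Pluronic F-68 buffer at pH 7.4. Test agents in DMSO spanned 0.01–250 μM. Substrate addition began the reaction, and p-nitroaniline formation at 405 nm was followed for 15 min. Ki derived from percent inhibition and previously determined Km.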

Assay [2] addresses Urokinase-type plasminogen activator (Homo sapiens, UniProt P00749).

Chain of Tissue-type plasminogen activator (P00750 whole entry): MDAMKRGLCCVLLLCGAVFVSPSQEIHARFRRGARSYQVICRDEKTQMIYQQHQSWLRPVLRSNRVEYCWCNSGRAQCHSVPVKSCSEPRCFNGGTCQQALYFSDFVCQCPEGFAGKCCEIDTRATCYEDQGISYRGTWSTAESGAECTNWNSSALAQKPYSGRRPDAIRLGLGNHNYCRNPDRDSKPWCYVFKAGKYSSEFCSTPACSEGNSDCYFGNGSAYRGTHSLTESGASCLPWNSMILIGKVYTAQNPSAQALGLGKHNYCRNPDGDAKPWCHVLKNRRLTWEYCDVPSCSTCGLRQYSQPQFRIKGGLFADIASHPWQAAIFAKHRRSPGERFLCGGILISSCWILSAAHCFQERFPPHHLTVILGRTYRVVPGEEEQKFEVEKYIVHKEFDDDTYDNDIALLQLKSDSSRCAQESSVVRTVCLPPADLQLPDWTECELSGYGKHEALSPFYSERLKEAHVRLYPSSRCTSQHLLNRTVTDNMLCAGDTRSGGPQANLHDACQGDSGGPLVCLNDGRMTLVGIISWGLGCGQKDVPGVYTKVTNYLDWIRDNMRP
Chain of Plasma kallikrein (P03952 20-390 limits assumed): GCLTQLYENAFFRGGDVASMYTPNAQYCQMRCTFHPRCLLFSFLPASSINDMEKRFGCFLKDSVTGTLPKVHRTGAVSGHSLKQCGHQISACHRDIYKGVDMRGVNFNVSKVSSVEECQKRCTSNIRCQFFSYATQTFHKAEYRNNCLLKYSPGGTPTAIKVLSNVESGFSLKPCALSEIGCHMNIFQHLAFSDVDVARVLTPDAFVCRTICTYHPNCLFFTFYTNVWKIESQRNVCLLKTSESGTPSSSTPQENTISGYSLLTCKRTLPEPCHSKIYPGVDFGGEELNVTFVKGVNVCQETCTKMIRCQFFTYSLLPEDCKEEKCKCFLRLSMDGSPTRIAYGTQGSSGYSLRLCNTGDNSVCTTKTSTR
Chain of Plasma kallikrein (P03952 391-638 limits assumed): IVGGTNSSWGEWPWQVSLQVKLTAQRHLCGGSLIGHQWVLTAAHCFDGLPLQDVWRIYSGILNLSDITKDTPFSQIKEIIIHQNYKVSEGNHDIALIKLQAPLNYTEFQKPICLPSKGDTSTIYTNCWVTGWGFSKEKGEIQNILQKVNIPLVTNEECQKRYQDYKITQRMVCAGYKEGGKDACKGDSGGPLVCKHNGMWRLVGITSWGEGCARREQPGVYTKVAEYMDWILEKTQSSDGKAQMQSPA

A word on the Ki: it is the dissociation constant of the complex between target and ligand, obtained from inhibition or displacement. A higher Ki goes with a looser hold on the target. For `N=C(N)c1ccc2cc(C(=O)Nc3ccccc3)ccc2c1`, the inhibition constant Ki at Plasma kallikrein came to 2500 nM; on Plasminogen, 1950 nM; on Prothrombin, 5640 nM; in assay [1], 31800 nM.
With `N=C(N)c1ccc2ccccc2c1`, the Ki is 22500 nM on Plasma kallikrein, 51300 nM on Plasminogen, > 100000 nM in assay [1] and 5910 nM in assay [2].
`CCOc1cccc(NC(=O)c2ccc3cc(C(=N)N)ccc3c2)c1` had a Ki in assay [2] of 82 nM.
`CCC1CNCc2ccc(NC(=O)c3ccc4cc(C(=N)N)ccc4c3)cc21` (stereo not drawn): the inhibition constant (Ki) on Plasma kallikrein came to 145 nM; on Plasminogen, 1120 nM; on Prothrombin, 6440 nM; in assay [1] it was 1650 nM.
For the compound `N#Cc1ccc2cc(NC(=O)c3ccccc3)ccc2c1`, the inhibition constant Ki at Plasma kallikrein is 8000 nM; at Plasminogen, 5560 nM; on Prothrombin it was 17600 nM; in assay [1], > 100000 nM.
As for `CC(C)C1=NCCc2ccc(NC(=O)c3ccc4cc(C(=N)N)ccc4c3)cc21`, the inhibition constant (Ki) on Plasma kallikrein was 436 nM; at Plasminogen, 768 nM; on Prothrombin it was 4990 nM; in assay [1], 1840 nM.
For the compound `CC(C)CC1NCCc2ccc(NC(=O)c3ccc4cc(C(=N)N)ccc4c3)cc21` (stereo not drawn), the inhibition constant Ki at Plasma kallikrein was 1350 nM; on Plasminogen, 1190 nM; at Prothrombin, 7310 nM; in assay [1], > 50000 nM; in assay [2], 123 nM.
Regarding `N=C(N)c1ccc2cc(C(=O)Nc3cccc(CC4CCCC4)c3)ccc2c1`, affinity in assay [2] was put at a Ki of 167 nM.
On the same count and under the same terms, in the case of `N=C(N)c1ccc2cc(C(=O)Nc3cccc(Oc4ccccc4)c3)ccc2c1` it was 517 nM.
`COc1cccc(NC(=O)c2ccc3cc(C(=N)N)ccc3c2)c1` gave a Ki in assay [2] of 233 nM. This Ki lies about 2.2-fold lower than the previous one.
The same measure, in the same setting: as for `CN(C(=O)c1ccc2cc(C(=N)N)ccc2c1)c1ccccc1`, the figure is 15500 nM.
Take `N=C(N)c1ccc2cc(C(=O)Nc3ccc4c(c3)C(C3CCCC3)NCC4)ccc2c1` (stereo not drawn): the inhibition constant Ki on Plasma kallikrein was 400 nM; on Plasminogen, 833 nM; at Prothrombin it was 10200 nM; in assay [1] it was 3950 nM; in assay [2], 26.5 nM.
Take `N=C(N)c1ccc2cc(C(=O)Nc3ccc(CO)cc3)ccc2c1`: the inhibition constant (Ki) was 2570 nM on Plasma kallikrein, 3820 nM on Plasminogen, 35100 nM on Prothrombin and 8350 nM in assay [1].
Taken in the same sequence, the figures for `CC(C)Oc1cccc(NC(=O)c2ccc3cc(C(=N)N)ccc3c2)c1` were 1370 nM, 554 nM, 3490 nM and 2370 nM.
On to `CC(C)Oc1cc(NC(=O)c2ccc3cc(C(=N)N)ccc3c2)cc(OC(C)C)c1`, for which the Ki came to 4300 nM at Plasma kallikrein; 1060 nM on Plasminogen; 21700 nM at Prothrombin; 790 nM in assay [1]; 28 nM in assay [2].
For `N=C(N)c1ccc2cc(C(=O)Nc3ccc4c(c3)CCNC4)ccc2c1`, the inhibition constant Ki on Plasma kallikrein is 112 nM; on Plasminogen it was 1030 nM; on Prothrombin, 6920 nM; in assay [1] it was 2320 nM.
The corresponding values for `N=C(N)c1ccc2cc(C(=O)Nc3cccc(OC4CCCC4)c3)ccc2c1` are 2720 nM, 498 nM, 5580 nM and 3390 nM.
In turn, `CCC(CC)Oc1cccc(NC(=O)c2ccc3cc(C(=N)N)ccc3c2)c1` displayed a Ki in assay [2] of 104 nM.
For `CCc1ccc(NC(=O)c2ccc3cc(C(=N)N)ccc3c2)cc1`, the Ki at Plasma kallikrein was 18100 nM; on Plasminogen, 3870 nM; on Prothrombin it was 43700 nM; in assay [1], 83900 nM; in assay [2], 736 nM.
Regarding `COc1cc(NC(=O)c2ccc3cc(C(=N)N)ccc3c2)cc(OC)c1`, the Ki in assay [2] stood at 139 nM.
With `N=C(N)c1ccc2cc(C(=O)Nc3ccc(C(N)=O)cc3)ccc2c1`, the inhibition constant Ki is 2430 nM at Plasma kallikrein; 1970 nM on Plasminogen; 2350 nM on Prothrombin; > 100000 nM in assay [1]; 326 nM in assay [2].
Take `CNC(=O)c1ccc2cc(C(=N)N)ccc2c1`: affinity in assay [2] was put at a Ki of 8700 nM.
`N=C(N)c1ccc2cc(C(=O)Nc3ccc4c(c3)C(C3CCCC3)=NCC4)ccc2c1`: the inhibition constant (Ki) turned out to be 849 nM on Plasma kallikrein; 765 nM at Plasminogen; 5310 nM on Prothrombin; 3130 nM in assay [1]; 35.5 nM in assay [2].
Consider `CC(C)CC1=NCCc2ccc(NC(=O)c3ccc4cc(C(=N)N)ccc4c3)cc21`, for which the Ki in assay [2] turned out to be 161 nM.
Consider `[H]/N=C(\N)c1ccc2cc(C(=O)Nc3ccc(CN)cc3)ccc2c1`, for which the inhibition constant Ki was 7170 nM at Plasma kallikrein, 16000 nM on Plasminogen, > 100000 nM at Prothrombin and 58400 nM in assay [1].
For `CC(C)Oc1cc(NC(=O)c2ccc3cc(C(=N)N)ccc3c2)cc(OC2CCCC2)c1`, the Ki at Plasma kallikrein is 3330 nM; at Plasminogen, 966 nM; at Prothrombin, 21600 nM; in assay [1], 844 nM; in assay [2], 22 nM.
Take `CC(C)C1NCCc2ccc(NC(=O)c3ccc4cc(C(=N)N)ccc4c3)cc21` (stereo not drawn): the inhibitory constant (Ki) is 230 nM on Plasma kallikrein, 631 nM on Plasminogen, 5720 nM at Prothrombin and 1120 nM in assay [1].
